The text below walks through data of ChEMBL document CHEMBL1926557 (Bioorg Med Chem, 2012).

Data set [1] in a line: Cytotoxicity against rat microglia cells after 90 mins by LDH release assay. The data set is classed as cell-based. Conditions: 1.5 h. The gist of the method: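 Short-term viability of PMA (1 µM)-stimulated rat microglia measured by LDH release, given as percent of total LDH. Total LDH is released LDH plus the intracellular LDH from cells lysed with 0.1% Triton X-100. LDH50 is the concentration causing release of 50% of total LDH. Data from 3–4 experiments.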

Data set [2] in a line: Antineuroinflammatory activity in LPS-stimulated rat microglia cells assessed as inhibition of PMA-stimulated TXB2 release preincubated for 15 mins measured 70 mins after PMA challenge. The data set is classed as functional. The method in brief: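 Rat neonatal microglia (2 × 10^5 cells/well) primed with E. coli LPS 0.3 ng/mL for 17 h in DMEM + 10% FBS + penicillin/streptomycin at 35.9 °C, 5% CO2. Cells washed with warm HBSS, pre-exposed to compound (0.01–10 µM) or DMSO vehicle, then triggered with PMA 1 µM. TXB2 in supernatant quantified by EIA. Triplicate wells, 1 mL final volume, 2–4 experiments. IC50 derived.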

Data set [3] in a line: Cytotoxicity against rat microglia cells assessed as cell viability after 18 hrs by WST-1 assay. The format is cell-based. The method in brief:
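Rat neonatal microglia (10,000 cells/well) plated in LPS-free wells in FBS-free DMEM with penicillin/streptomycin. Compound (0.1–10 µM final) or DMSO vehicle added for 18 h at 36 °C, 5% CO2. WST-1 then added for 2 h, and formazan read at 450 nm against a 620 nm reference. Treated wells compared with vehicle, significance at p < 0.05.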

A short description of data set [4]: Antineuroinflammatory activity in LPS-stimulated rat microglia cells assessed as inhibition of PMA-stimulated superoxide anion release preincubated for 15 mins measured 70 mins after PMA challenge. The data set is classed as functional. The gist of the method: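 Rat neonatal microglia (2 × 10^5 cells/well) primed with E. coli LPS 0.3 ng/mL for 17 h in DMEM + 10% FBS + penicillin/streptomycin at 35.9 °C, 5% CO2. Cells washed with warm HBSS, pre-exposed to compound (0.01–10 µM) or DMSO vehicle, then triggered with PMA 1 µM. Superoxide measured as superoxide dismutase-inhibitable reduction of ferricytochrome c. Triplicate wells, 2–4 experiments. IC50 derived.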

For orientation: IC50 means the concentration that gives 50% inhibition.

Where only a bound is given, the exact number is not on record here.

Consider `[C-]#[N+]C(C)(C)C[C@@H]1C[C@H](C)[C@H]2CC[C@H](C)[C@@]3([N+]#[C-])CCC(=O)[C@@H]1[C@H]23`, for which the half-inhibitory concentration (IC50) in data set [1] was above 10 µM; in data set [2] (read-out: IC50) it was 1.43 µM; in data set [4] it was above 10 µM. In data set [3], the Activity result is recorded as “Non-toxic”.

Take `CC(C(=O)O)c1ccc(-c2ccccc2)c(F)c1` (stereo not given) [FLURBIPROFEN]: the half-inhibitory concentration (IC50) in data set [2] (read-out: IC50(app)) worked out at 0.1 µM.

Consider `[C-]#[N+]C(C)(C)C[C@@H]1C[C@H](C)[C@H]2CC[C@](C)([N+]#[C-])[C@@H]3CCC(=C)[C@@H]1[C@H]23`, for which the 50% inhibitory concentration (IC50) is above 10 µM in data set [1], 0.2 µM in data set [2] (read-out: IC50) and above 10 µM in data set [4]. Further, the Activity result in data set [3] is listed as “Non-toxic”.

For the compound `[C-]#[N+][C@@]12CCC(=C)[C@H]3[C@H](CC(C)(C)NC(=O)CN4CCC4=O)C[C@H](C)[C@@H](CC[C@@H]1C)[C@@H]32` [MONAMPHILECTINE A], the half-inhibitory concentration (IC50) in data set [1] was above 10 µM; in data set [2] (read-out: IC50) it was 4.69 µM; in data set [4] it was above 10 µM. The Activity entry in data set [3] is listed as “Non-toxic”.

In the case of `CC(=O)Oc1ccccc1C(=O)O` [ASPIRIN], the IC50 in data set [2] (read-out: IC50) is 3.12 µM.

As to `[C-]#[N+][C@@]12CCC(=C)[C@H]3[C@H](CC(C)(C)NC=O)C[C@H](C)[C@@H](CC[C@@H]1C)[C@@H]32`, the IC50 was above 10 µM in data set [1], 1.48 µM in data set [2] (read-out: IC50) and above 10 µM in data set [4]. Besides, in data set [3], the Activity entry is “Non-toxic”.

Consider `[C-]#[N+][C@@]1(C)CC[C@H]2[C@H]3[C@@H](C(=C)CC[C@H]31)[C@H](CC(=C)C)C[C@@H]2C`, for which the IC50 was above 10 µM in data set [1], 1.72 µM in data set [2] (read-out: IC50) and above 10 µM in data set [4]. Further, the Activity result in data set [3] is given as “Non-toxic”.

Consider `[C-]#[N+]C(C)(C)C[C@@H]1C[C@H](C)[C@H]2CC[C@H](C)[C@@]3([N+]#[C-])CCC(=C)[C@@H]1[C@H]23` [DIISOCYANOAMPHILECTENE], for which the figures for the IC50 in data set [1], in data set [2] (read-out: IC50) and in data set [4] were above 10 µM, 0.23 µM and above 10 µM, respectively. In addition, the Activity result in data set [3] is “Non-toxic”.

As for `C=C1CC[C@@]2(NC=O)[C@H]3[C@H](CC[C@@H]2C)[C@@H](C)C[C@@H](CC(C)(C)NC=O)[C@H]13`, the figures for the half-inhibitory concentration (IC50) in data set [1], in data set [2] (read-out: IC50) and in data set [4] were above 10 µM, 3.14 µM and above 10 µM, respectively. The Activity result in data set [3] is listed as “Non-toxic”.
